B1: Osa-1-4 twister ribozyme (parent)
chain: CCGCCUAACACUGCCAAUGCCGGUCCCAAGCCCGGAUAAAAGUGGAGGGGGCGG

In the data set the parent is B1. As to the kind of experiment: self-cleavage, relative activity (ratio to wild type); higher = more cleavage; co-transcriptional. The gist of the method:
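A DNA template was synthesised for a 54-nucleotide twister ribozyme from Oryza sativa, with 97 % wild-type base and 1 % of each other base at each of the 48 positions downstream of the cleavage site. The ribozyme cleaved itself co-transcriptionally during 2 h of in vitro transcription at 37 °C. Reverse transcription with a template-switching oligonucleotide, PCR amplification and deep sequencing followed, and cleavage status came from reads with or without upstream sequence. Relative activity is the fraction cleaved normalised to wild type.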
For A10C C14G, the self-cleavage amounted to 0.04. To A10C C14U belongs 0.03. As to A10C C14A, the self-cleavage was 0.02. To A10U C11G belongs 0.03; to A10U C11U, 0.05; to A10U C11A, 0.04. In the case of A10C G13U, the self-cleavage worked out at 0.03. In the case of A10C G13C it was 0.02; in that of A10C G13A, 0.02. In the case of A10C C25U it was 0.04; in that of A10C C25A, 0.03.

In the case of A10C C25G, the self-cleavage was 0.01. As for A10G A8C, the self-cleavage amounted to 0.13.

As to A10G A8G, the self-cleavage turned out to be 0.49.

Regarding A10G A8U, the self-cleavage worked out at 0.12. To A10G C27A belongs 0.12. To A10G C27U belongs 0.1; to A10G C27G, 0.07; to A10G G22C, 0.05.

As for A10G G22A, the self-cleavage amounted to 0.38.

For A10G G22U, the self-cleavage worked out at 0.16. In the case of A10G G34C it was 0.12. To A10G G34U belongs 0.14. As for A10G G34A, the self-cleavage amounted to 0.24. In the case of A10U A38G it was 0.07; in that of A10U A38C, 0.06; in that of A10U A38U, 0.05. To A10U C26G belongs 0.05. In the case of A10U C26U it was 0.04; in that of A10U C26A, 0.01; in that of A10C C27A, 0.06. In the case of A10C C27G, the self-cleavage was 0.02.

For the variant A10C C27U, the self-cleavage is 0.02.

For A10U G22U, the self-cleavage amounted to 0.03. To A10U G22C belongs 0.02; to A10U G22A, 0.05. In the case of A10G C21G, the self-cleavage stood at 0.08. To A10G C21A belongs 0.33; to A10G C21U, 0.89. To A10C G19U belongs 0.03; to A10C G19C, 0.02; to A10C G19A, 0.04.

As for A10U C15G, the self-cleavage turned out to be 0.03. In the case of A10U C15A it was 0.03; in that of A10U C15U, 0.04; in that of A10C G23U, 0.02. In the case of A10C G23A it was 0.03; in that of A10C G23C, 0.01. A10G C52A: the self-cleavage is 0.92. As to A10G C52U, the self-cleavage came out at 0.95. In the case of A10G C52G it was 0.75; in that of A10C G48A, 0.02; in that of A10C G48C, 0.02.

As to A10C G48U, the self-cleavage came to 0.02. To A10G A16C belongs 0.27; to A10G A16U, 0.61; to A10G A16G, 0.89. As for A10C U12C, the self-cleavage was determined as 0.06. To A10C U12G belongs 0.04; to A10C U12A, 0.03. Consider A10U A17U, for which the self-cleavage amounted to 0.08.

Take A10U A17C: the self-cleavage turned out to be 0.04. In the case of A10U A17G it was 0.07; in that of A10U G23C, 0.02. A10U G23U: the self-cleavage was 0.01.

With A10U G23A, the self-cleavage was 0.03. With A10G C14G, the self-cleavage came out at 0.16. In the case of A10G C14U it was 0.28; in that of A10G C14A, 0.11; in that of A10U C20A, 0.05. To A10U C20U belongs 0.05; to A10U C20G, 0.03; to A10U A41U, 0.07. On to A10U A41G, for which the self-cleavage was 0.04. In the case of A10U A41C it was 0.04. In the case of A10U C27A it was 0.02. To A10U C27G belongs 0.04. For the variant A10U C27U, the self-cleavage came to 0.05. As for A10G G44C, the self-cleavage was 0.81. In the case of A10G G44U it was 0.87; in that of A10G G44A, 0.72. With A10G C33G, the self-cleavage was 0.07. As for A10G C33U, the self-cleavage amounted to 0.33. To A10G C33A belongs 0.1. In the case of A10G A38U, the self-cleavage amounted to 0.8.

For A10G A38G, the self-cleavage came to 0.88. As to A10G A38C, the self-cleavage was 0.91. In the case of A10C C20G it was 0.03; in that of A10C C20U, 0.08; in that of A10C C20A, 0.08. To A10G U12C belongs 0.12; to A10G U12A, 0.21. To A10G U12G belongs 0.2; to A10G A39G, 0.82. On to A10G A39C, for which the self-cleavage stood at 0.61. In the case of A10G A39U it was 0.69; in that of A10C G51C, 0.02. For the variant A10C G51U, the self-cleavage stood at 0.04.

A10C G51A: the self-cleavage was 0.06.

For the variant A10U A29C, the self-cleavage was 0.01.

Consider A10U A29U, for which the self-cleavage is 0.03. To A10U A29G belongs 0.03; to A10U A8U, 0.04; to A10U A8G, 0.05. As to A10U A8C, the self-cleavage was 0.03.

As to A10G C20U, the self-cleavage is 0.81. To A10G C20G belongs 0.09. In the case of A10G C20A it was 0.78; in that of A10U A40C, 0.01. In the case of A10U A40U it was 0.05; in that of A10U A40G, 0.05. Turning to A10C C32A, the self-cleavage came out at 0.02. Take A10C C32U: the self-cleavage is 0.02. In the case of A10C C32G, the self-cleavage came to 0.02. In the case of A10G A41U it was 0.76; in that of A10G A41C, 0.39.

For A10G A41G, the self-cleavage amounted to 0.2. In the case of A10U C9G it was 0.07; in that of A10U C9U, 0.05. In the case of A10U C9A it was 0.04. A10G A29G: the self-cleavage is 0.09. To A10G A29C belongs 0.05; to A10G A29U, 0.07; to A10U, 0.05. In the case of A10G it was 0.91. Regarding A10U G13U, the self-cleavage came to 0.

Regarding A10U G13C, the self-cleavage was 0.01.

Take A10U G13A: the self-cleavage stood at 0.01. In the case of A10G G54U it was 0.89; in that of A10G G54A, 0.9; in that of A10G G54C, 0.85. In the case of A10U C31G it was 0.03. A10U C31U: the self-cleavage was found to be 0.05. In the case of A10U C31A it was 0; in that of A10G G23A, 0.1. For the variant A10G G23C, the self-cleavage is 0.05. As to A10G G23U, the self-cleavage amounted to 0.05. In the case of A10G G50A it was 0.49; in that of A10G G50C, 0.82; in that of A10G G50U, 0.98. To A10C G34A belongs 0.04. In the case of A10C G34C it was 0.03; in that of A10C G34U, 0.05. A10C G49A: the self-cleavage came to 0.02. To A10C G49C belongs 0.02; to A10C G49U, 0.02. As to A10G U18C, the self-cleavage came out at 0.68. To A10G U18G belongs 0.66; to A10G U18A, 0.85. Consider A10U A39U, for which the self-cleavage stood at 0.12. To A10U A39G belongs 0.08; to A10U A39C, 0.04. To A10G G19A belongs 0.28; to A10G G19U, 0.13; to A10G G19C, 0.09. In the case of A10C G30U it was 0.01; in that of A10C G30C, 0.01; in that of A10C G30A, 0.01.

Take A10G U24G: the self-cleavage turned out to be 0.04. To A10G U24A belongs 0.09; to A10G U24C, 0.1; to A10C U43G, 0.64. To A10C U43C belongs 0.05; to A10C U43A, 0.39. In the case of A10C C33A it was 0.03. For A10C C33U, the self-cleavage was determined as 0.04. On to A10C C33G, for which the self-cleavage came out at 0.02.

The record behind these values is the RNAGym collection of RNA variant scans (doi:10.1002/anie.201605470).
